Source: the RNAGym collection of RNA variant scans (doi:10.1126/science.aae0568)
This sample holds only a part of the variants without activity.

B1: tRNA (parent)
chain: GUUCCGUUGGCGUAAUGGUAACGCGUCUCCCUCCUAAGGAGAAGACUGCGGGUUCGAGUCCCGUACGGAACG

Variants of: B1
Assay: yeast fitness relative to wild type (ratio to wild type); higher = fitter; tRNA-Arg(CCU), competitive growth, 37 C, YPD
Outline: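 The tRNA-Arg(CCU) gene variants were made by chemical synthesis with a 3% per-site mutation rate at 69 sites and inserted at the native genomic locus of Saccharomyces cerevisiae. After pooling, the strains were competed in YPD at 37°C for 24 hours in six parallel replicates. Gene amplicons from the start population and each end population were read by 100-nucleotide paired-end sequencing, and Darwinian fitness relative to wild type was taken from genotype frequency changes. Genotypes needed ≥ 100 starting reads, and estimates < 0.5 were set to 0.5.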

U13G C61A G67A and A14C A57C C62U cannot be ordered by yeast fitness: at most 0.5 for the first, at most 0.5 for the second.

Compared with A14C G17A, A14C G44C is lower in yeast fitness: 0.679 for the first, 0.577 for the second.

Compared with A14C, A14U is lower in yeast fitness: 0.868 for the first, 0.667 for the second.

Compared with A14G, A14G C30A C46U G52C C66U is lower in yeast fitness: 0.796 for the first, at most 0.5 for the second.

First: U13C C66U
Second: A14G G48C
The yeast fitness of the first is higher: 0.932 for the first, 0.701 for the second.

A14C U16C A21G C29A C34U A69U and A14G U19A C27U C34U C66U cannot be ordered by yeast fitness: at most 0.5 for the first, at most 0.5 for the second.

First: A14C U16A G41C
Second: A14G G48A C62A
The yeast fitness of the first is lower: at most 0.5 for the first, 0.65 for the second.

Compared with A14U A21C C22U C33G A45G C46G G52C, U13C C29G A65U A70U is higher in yeast fitness: at most 0.5 for the first, 0.588 for the second.

Going from A14C C62U to A14C U35C, the yeast fitness falls from 0.853 to 0.695.

Compared with U13C C30G A37U U47C A70G, A14U A40U U54A A70G is higher in yeast fitness: at most 0.5 for the first, 0.568 for the second.

A14C C24U G51C U54A and U13G C29U C33U G63A cannot be ordered by yeast fitness: at most 0.5 for the first, at most 0.5 for the second.

First: A14G C29G C31U A70C
Second: A14G C29G C31U A70G
The yeast fitness of the first is higher: 0.51 for the first, at most 0.5 for the second.

Going from A14G G23C A70U to A14C C34U A36G G39C, the yeast fitness falls from 0.564 to 0.535.

Going from A14G A15G U35C to U13C U47C C62U C66U, the yeast fitness falls from 0.572 to at most 0.5.

A14C C49A G58U and A14G C31U G58C G68A cannot be ordered by yeast fitness: at most 0.5 for the first, at most 0.5 for the second.

Going from U13C G68C to U13G G18C C30U C33G A65C A70G, the yeast fitness falls from 0.877 to at most 0.5.

Going from U13G A42C to U13G A14U U16A G17U, the yeast fitness falls from 1 to at most 0.5.

First: U13G C33U G41C
Second: A14G U32G A45G A69U
The yeast fitness of the first is higher: 0.581 for the first, at most 0.5 for the second.

A14C A36G G41A G48C U59C A70C and A14C A21G A37C G50A A57C cannot be ordered by yeast fitness: at most 0.5 for the first, at most 0.5 for the second.

U13G U26C C49G and A14C C55A A65U cannot be ordered by yeast fitness: at most 0.5 for the first, at most 0.5 for the second.

First: A14G G41A A70G
Second: A14C A37C G51A U59A
The yeast fitness of the first is higher: 0.638 for the first, 0.56 for the second.

A14G A15U G39U C61U and A14G A15C C46A A69U cannot be ordered by yeast fitness: at most 0.5 for the first, at most 0.5 for the second.

Going from A14C C22G G67A to U13C C46G, the yeast fitness rises from at most 0.5 to 0.97.

First: U13C C31U G44C
Second: A14C C30U A37C
The yeast fitness of the first is higher: 0.844 for the first, 0.552 for the second.

A14C C31U A69U and A14C U28C A40G C55A A57C C62U cannot be ordered by yeast fitness: at most 0.5 for the first, at most 0.5 for the second.

U13C C29U C55U and A14C C29U C30G C31A C34A G52C cannot be ordered by yeast fitness: at most 0.5 for the first, at most 0.5 for the second.

A14G A15G C33G C34U A43C C49G C61G C66U A69U and U13C U35A A70G cannot be ordered by yeast fitness: at most 0.5 for the first, at most 0.5 for the second.

Compared with A14G A15G A45U C66U, U13G C22U C30A is lower in yeast fitness: 0.619 for the first, 0.598 for the second.

Going from U13G G25C to A14G C34G A43C G58U A65U, the yeast fitness falls from 0.797 to at most 0.5.

A14G G18A C55U and A14G A36U A37G C46A G48A cannot be ordered by yeast fitness: at most 0.5 for the first, at most 0.5 for the second.

First: A14G C61G
Second: A14C U28A A42U U54A
The yeast fitness of the first is higher: 0.721 for the first, at most 0.5 for the second.

Going from A14G C24U A65U to U13G U16C G63C, the yeast fitness falls from 0.54 to at most 0.5.

First: A14G G50U G67C
Second: A14G C46U
The yeast fitness of the first is lower: at most 0.5 for the first, 0.886 for the second.

Going from A14C A20U C31U G38C G67A to A14G A45U C61U, the yeast fitness rises from 0.53 to 0.665.

A14C C24G G39A and A14G C22A C27A C29U A42C A70C cannot be ordered by yeast fitness: at most 0.5 for the first, at most 0.5 for the second.

Compared with U13C G48C C49U, A14C A20G is lower in yeast fitness: 0.772 for the first, 0.647 for the second.

Going from A14C U19G G44C C62G to A14G G39A, the yeast fitness rises from at most 0.5 to 0.751.

U13G A21U C22G U35A A65G A70C and A14G C29U G39A C49U G56C cannot be ordered by yeast fitness: at most 0.5 for the first, at most 0.5 for the second.

U13G A42C U47A G67C and A14U A15G C34G C61U A70C cannot be ordered by yeast fitness: at most 0.5 for the first, at most 0.5 for the second.

First: A14C A45G
Second: A14G C27A C49G U53A C62A
The yeast fitness of the first is higher: 0.611 for the first, at most 0.5 for the second.

Going from A14G A43C A45G to A14G G58C C66A, the yeast fitness falls from 0.585 to at most 0.5.

First: A14G C33U G63A
Second: U13G C46G
The yeast fitness of the first is lower: 0.614 for the first, 1.12 for the second.

First: U13G G41C
Second: U13C C33U A45G G50A C66A A70U
The yeast fitness of the first is higher: 0.782 for the first, at most 0.5 for the second.

A14G C30U G39A C60G and A14C C22U C34A cannot be ordered by yeast fitness: at most 0.5 for the first, at most 0.5 for the second.

First: A14G G25A A36G A42U G68C
Second: U13G U19C C61U
The yeast fitness of the first is higher: 0.576 for the first, at most 0.5 for the second.

Going from A14C A65U to A14C A65C, the yeast fitness rises from 0.62 to 0.635.

First: A14U C22A
Second: A14C A20C G67A
The yeast fitness of the first is higher: 0.668 for the first, at most 0.5 for the second.

A14C G39C C60U and A14C C30U A43G cannot be ordered by yeast fitness: at most 0.5 for the first, at most 0.5 for the second.

Compared with A14C G17C G18A G23C, A14C C24G G41A G44A U53A C66U is lower in yeast fitness: 0.554 for the first, at most 0.5 for the second.

A14G A43G G52C U53C G63C and A14C C29G G48C G67A cannot be ordered by yeast fitness: at most 0.5 for the first, at most 0.5 for the second.

Compared with A14C A45U A69U, A14G A21U U47G C49G G56C is lower in yeast fitness: 0.619 for the first, at most 0.5 for the second.

U13C U35C G48A C60A and A14G C29U A37G A65G cannot be ordered by yeast fitness: at most 0.5 for the first, at most 0.5 for the second.

Going from A14G A42C G50A A70C to U13G C49G, the yeast fitness rises from 0.593 to 0.823.

First: A14G G25A C30A
Second: A14C G48C C55U G63U
The yeast fitness of the first is higher: 0.563 for the first, at most 0.5 for the second.

Going from A14C G68C to A14U A37C C46U C61G, the yeast fitness falls from 0.687 to at most 0.5.

Going from U13G U32A C33A to U13G C55A, the yeast fitness rises from at most 0.5 to 0.502.

A14C C34A G48C and A14C A21U A42C G58C cannot be ordered by yeast fitness: at most 0.5 for the first, at most 0.5 for the second.

First: A14U A36C U53C A69C
Second: A14C C24U U35C C46G G52A C61A
The yeast fitness of the first is lower: at most 0.5 for the first, 0.535 for the second.

A14C A21C C24U A36U A43U C55U and U13C G17A C22A G25A cannot be ordered by yeast fitness: at most 0.5 for the first, at most 0.5 for the second.

Compared with U13C G23A, A14G C24U A43U A65C is lower in yeast fitness: 0.759 for the first, at most 0.5 for the second.

First: A14C C22A C46A
Second: A14C A69C
The yeast fitness of the first is lower: 0.605 for the first, 0.654 for the second.

First: A14C C61G
Second: U13C G23C C30G A65C
The yeast fitness of the first is higher: 0.536 for the first, at most 0.5 for the second.

A14C C30A A36G C62U G63A A70U and A14G U19C C60G cannot be ordered by yeast fitness: at most 0.5 for the first, at most 0.5 for the second.

Going from A14G U35G C55A G63A to A14U A43G, the yeast fitness rises from at most 0.5 to 0.537.

Compared with A14G C55A A57U G58C A69U, A14U A42G is higher in yeast fitness: at most 0.5 for the first, 0.529 for the second.

Compared with A14U A42U, A14G A20G A42U is higher in yeast fitness: 0.652 for the first, 0.696 for the second.

A14C C34A A37G A70U and U13C U47C U64G G68C cannot be ordered by yeast fitness: at most 0.5 for the first, at most 0.5 for the second.

Compared with A14C G23C A36U, A14G C31G A37G is lower in yeast fitness: 0.68 for the first, at most 0.5 for the second.

First: A14U A42U C49U C61U C66U
Second: A14C G51C
The yeast fitness of the first is lower: at most 0.5 for the first, 0.53 for the second.

A14G C22U C34U U35A C55A and A14C A40C U47C A57C cannot be ordered by yeast fitness: at most 0.5 for the first, at most 0.5 for the second.

First: A14G A42G C46G
Second: A14G C33G A70U
The yeast fitness of the first is lower: 0.517 for the first, 0.545 for the second.

A14G A42U G44C U54A and A14C C24U A40U C55G cannot be ordered by yeast fitness: at most 0.5 for the first, at most 0.5 for the second.

Compared with U13C G51C G67A, A14G C30U is higher in yeast fitness: at most 0.5 for the first, 0.81 for the second.

First: A14C U32G G58A A65C
Second: A14C G52C A57C G63C
The yeast fitness of the first is higher: 0.645 for the first, at most 0.5 for the second.

First: A14U C22G A57C G63C C66U
Second: U13G G41C G51A
The yeast fitness of the first is higher: 0.578 for the first, 0.564 for the second.

Going from A14U A21U G67C to A14G C46U G50C G51A C55U A57U C62G A70U, the yeast fitness falls from 0.596 to at most 0.5.

A14G C27G U54C and A14G U26A C27G cannot be ordered by yeast fitness: at most 0.5 for the first, at most 0.5 for the second.

Going from A14C U16C G51C G58A to A14G A42G G48C, the yeast fitness rises from 0.528 to 0.568.

A14G G18C C60A C66U and A14G G56U A65U G68C cannot be ordered by yeast fitness: at most 0.5 for the first, at most 0.5 for the second.

Going from A14C U26A C29U C49U C62G G68C to A14G A15U, the yeast fitness rises from 0.519 to 0.704.

First: A14G G52A
Second: A14G C22A C27G A42U
The yeast fitness of the first is higher: 0.631 for the first, at most 0.5 for the second.

Going from A14G C34G A43C U47C to A14G C29U, the yeast fitness rises from 0.533 to 0.988.

A14C C46G C60G and U13G U35G A40G G58C A65U cannot be ordered by yeast fitness: at most 0.5 for the first, at most 0.5 for the second.

Work on U13G A40C C49G U53A yielded a yeast fitness of at most 0.5.
